Assay results as given in ChEMBL document CHEMBL4359914, “Design, synthesis and biological evaluation of stereo- and regioisomers of amino aryl esters as multidrug resistance (MDR) reversers” (Eur J Med Chem, 2019).
Activity calls are given as the source filed them. The rule behind the calls is not given here.

Experiments:
MDCK [1] = experiment: Induction of ROS generation in dog MDCK cells over expressing MRP1 at 500 nM incubated for 24 hrs by DCFDA-AM staining based ATPlite luminescence assay; assay type: functional, cell-based; conditions: Canis lupus familiaris
Outline: (§1)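 MDCK-MRP1 or MDCK-MDR1 cells grown 24 h in fresh medium or with 500 nM compound, with or without 10 mM N-acetyl-cysteine. Intracellular ROS measured fluorimetrically with DCFDA-AM probe, expressed as nmol/mg cellular protein; duplicates, n = 3, means ± SD.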

[2] = molecular target: T1, ATP-dependent translocase ABCB1 (Homo sapiens, UniProt P08183); experiment: Inhibition of P-gp in human K562/DOX cells assessed as drug level causing 50% increase in nuclear pirarubicin concentration incubated for 30 mins by fluorescence based assay; assay type: cell-based; conditions: read-out: I0.5
[3] = molecular target: T1, ATP-dependent translocase ABCB1; experiment: Inhibition of P-gp in human K562/DOX cells assessed as drug level causing maximum increase in nuclear pirarubicin concentration incubated for 30 mins by fluorescence based assay relative to control; assay type: cell-based; conditions: 0.5 h
[4] = Chemical stability of compound assessed as half life in PBS at 1 uM incubated 120 mins by LC-MS/MS analysis; assay type: physicochemical
Outline: (§2)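 Analyte added to PBS or human plasma (healthy volunteer, stored at -80 °C) to 1 μM; incubated at 37 °C for 0, 30, 60 and 120 min, triplicate per time point. Internal standard solution added, centrifuged, supernatant dried under nitrogen and redissolved. Analyte quantified by LC-MS/MS in MRM mode; half-life derived from decay rate k.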

MDCK [5] = experiment: Cytotoxicity against dog MDCK cells assessed as reduction in cell viability incubated for 24 hrs by MTT assay; assay type: cell-based; conditions: Canis lupus familiaris
Outline: (§3)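 MDCK parental, MDCK-MDR1 and MDCK-MRP1 cells grown in DMEM high glucose with 10% FBS, 2 mM glutamine, penicillin/streptomycin at 37 °C, 5% CO2. Compound exposure 24 h; viability by MTT. EC50 taken per line; selectivity ratio computed as EC50 parental/EC50 MDR.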

[6] = Stability of compound in human plasma assessed as half life at 1 uM incubated for 120 min by LC-MS/MS analysis; assay type: ADME, cell-free; outline: as §2
MDCK [7] = experiment: Induction of ROS-mediated cell death in dog MDCK cells expressing MRP1 at 500 nM in presence of NAC incubated for 24 hrs by DCFDA-AM staining based ATPlite luminescence assay; assay type: functional; conditions: Canis lupus familiaris
Outline: (§4)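 Viability by ATPlite luminescence; untreated cell RLU set as 100%, results as % viable cells vs untreated. Quadruplicates, n = 3, means ± SD.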

[8] = molecular target: T2, Broad substrate specificity ATP-binding cassette transporter ABCG2 (Homo sapiens, UniProt Q9UNQ0); experiment: Inhibition of BCRP (unknown origin) expressed in MDCK cells assessed as increase in Hoechst 33342 accumulation incubated for 30 mins by Hoechst 33342 dye based fluorescence assay; assay type: cell-based
T2 sequence (Q9UNQ0 whole entry): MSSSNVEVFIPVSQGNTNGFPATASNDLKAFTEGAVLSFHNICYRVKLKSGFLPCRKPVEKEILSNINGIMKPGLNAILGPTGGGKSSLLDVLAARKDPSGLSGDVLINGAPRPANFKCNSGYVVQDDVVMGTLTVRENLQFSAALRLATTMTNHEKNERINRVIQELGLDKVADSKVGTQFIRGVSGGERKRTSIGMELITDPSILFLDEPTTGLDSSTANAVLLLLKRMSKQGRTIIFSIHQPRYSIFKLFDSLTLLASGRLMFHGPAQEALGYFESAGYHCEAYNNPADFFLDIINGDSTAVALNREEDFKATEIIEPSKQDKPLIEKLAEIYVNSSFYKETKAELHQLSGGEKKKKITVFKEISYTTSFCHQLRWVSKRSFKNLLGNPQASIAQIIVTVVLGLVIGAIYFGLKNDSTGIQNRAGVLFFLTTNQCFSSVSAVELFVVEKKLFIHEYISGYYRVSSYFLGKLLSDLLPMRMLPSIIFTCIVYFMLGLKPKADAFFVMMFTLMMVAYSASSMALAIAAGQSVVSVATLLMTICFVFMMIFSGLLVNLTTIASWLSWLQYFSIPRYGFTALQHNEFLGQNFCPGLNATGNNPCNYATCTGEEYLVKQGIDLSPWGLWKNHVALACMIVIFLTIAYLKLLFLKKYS

MDCK [9] = experiment: Induction of ROS-mediated cell death in dog MDCK cells expressing MRP1 at 500 nM incubated for 24 hrs by DCFDA-AM staining based ATPlite luminescence assay; assay type: functional; conditions: Canis lupus familiaris; outline: as §4
P-gp (ABCB1) = P-gp (ABCB1) (Homo sapiens, UniProt P08183); experiment: Inhibition of P-gp (unknown origin) in […] MDCK-MDR1 cells assessed as increase in doxorubicin-induced cytotoxicity at 500 nM […] by MTT assay relative to control; assay type: cell-based; conditions: probe doxorubicin
[10] = molecular target: T1, ATP-dependent translocase ABCB1; experiment: Inhibition of P-gp (unknown origin) expressed in MDCK-MDR1 cells assessed as increase in calcein-AM accumulation incubated for 30 mins by calcein-AM dye based fluorescence assay; assay type: cell-based
MDCK [11] = experiment: Cytotoxicity against dog MDCK cells expressing MRP1 assessed as reduction in cell viability incubated for 24 hrs by MTT assay; assay type: functional, cell-based; conditions: Canis lupus familiaris; outline: as §3
[12] = molecular target: T1, ATP-dependent translocase ABCB1; experiment: Inhibition of MDR1 (unknown origin) expressed in MDCK-MDR1 cells assessed as decrease in ATP consumption incubated for 2 hrs by ATPlite luminescence assay; assay type: cell-based; conditions: mdck-mdr1, 2 h
BCRP (ABCG2) = molecular target: T3, BCRP (ABCG2) (Homo sapiens, UniProt Q9UNQ0); experiment: Inhibition of BCRP (unknown origin) expressed in MDCK cells assessed as increase in Hoechst 33342 accumulation at upto 100 uM incubated for 30 mins by Hoechst 33342 dye based fluorescence assay; assay type: cell-based; conditions: MDCK cells expressing BCRP, probe Hoechst 33342
T3 sequence (Q9UNQ0 whole entry): T2 sequence (Q9UNQ0 whole entry)

MDCK-MDR1 [13] = experiment: Induction of ROS-mediated cell death in dog MDCK-MDR1 cells at 500 nM incubated for 24 hrs by DCFDA-AM staining based ATPlite luminescence assay; assay type: functional; conditions: Canis lupus familiaris; outline: as §4
MDCK-MDR1 [14] = experiment: Induction of ROS generation in dog MDCK-MDR1 cells at 500 nM incubated for 24 hrs by DCFDA-AM staining based ATPlite luminescence assay; assay type: functional, cell-based; conditions: Canis lupus familiaris; outline: as §1
MDCK-MDR1 [15] = experiment: Induction of ROS-mediated cell death in dog MDCK-MDR1 cells at 500 nM incubated for 24 hrs in presence of NAC by DCFDA-AM staining based ATPlite luminescence assay; assay type: functional; conditions: Canis lupus familiaris; outline: as §4
MDCK-MDR1 [16] = experiment: Cytotoxicity against dog MDCK-MDR1 cells assessed as reduction in cell viability incubated for 24 hrs by MTT assay; assay type: functional, cell-based; conditions: Canis lupus familiaris, MDCK-MDR1, 24 h; outline: as §3

T1 sequence (P08183 whole entry): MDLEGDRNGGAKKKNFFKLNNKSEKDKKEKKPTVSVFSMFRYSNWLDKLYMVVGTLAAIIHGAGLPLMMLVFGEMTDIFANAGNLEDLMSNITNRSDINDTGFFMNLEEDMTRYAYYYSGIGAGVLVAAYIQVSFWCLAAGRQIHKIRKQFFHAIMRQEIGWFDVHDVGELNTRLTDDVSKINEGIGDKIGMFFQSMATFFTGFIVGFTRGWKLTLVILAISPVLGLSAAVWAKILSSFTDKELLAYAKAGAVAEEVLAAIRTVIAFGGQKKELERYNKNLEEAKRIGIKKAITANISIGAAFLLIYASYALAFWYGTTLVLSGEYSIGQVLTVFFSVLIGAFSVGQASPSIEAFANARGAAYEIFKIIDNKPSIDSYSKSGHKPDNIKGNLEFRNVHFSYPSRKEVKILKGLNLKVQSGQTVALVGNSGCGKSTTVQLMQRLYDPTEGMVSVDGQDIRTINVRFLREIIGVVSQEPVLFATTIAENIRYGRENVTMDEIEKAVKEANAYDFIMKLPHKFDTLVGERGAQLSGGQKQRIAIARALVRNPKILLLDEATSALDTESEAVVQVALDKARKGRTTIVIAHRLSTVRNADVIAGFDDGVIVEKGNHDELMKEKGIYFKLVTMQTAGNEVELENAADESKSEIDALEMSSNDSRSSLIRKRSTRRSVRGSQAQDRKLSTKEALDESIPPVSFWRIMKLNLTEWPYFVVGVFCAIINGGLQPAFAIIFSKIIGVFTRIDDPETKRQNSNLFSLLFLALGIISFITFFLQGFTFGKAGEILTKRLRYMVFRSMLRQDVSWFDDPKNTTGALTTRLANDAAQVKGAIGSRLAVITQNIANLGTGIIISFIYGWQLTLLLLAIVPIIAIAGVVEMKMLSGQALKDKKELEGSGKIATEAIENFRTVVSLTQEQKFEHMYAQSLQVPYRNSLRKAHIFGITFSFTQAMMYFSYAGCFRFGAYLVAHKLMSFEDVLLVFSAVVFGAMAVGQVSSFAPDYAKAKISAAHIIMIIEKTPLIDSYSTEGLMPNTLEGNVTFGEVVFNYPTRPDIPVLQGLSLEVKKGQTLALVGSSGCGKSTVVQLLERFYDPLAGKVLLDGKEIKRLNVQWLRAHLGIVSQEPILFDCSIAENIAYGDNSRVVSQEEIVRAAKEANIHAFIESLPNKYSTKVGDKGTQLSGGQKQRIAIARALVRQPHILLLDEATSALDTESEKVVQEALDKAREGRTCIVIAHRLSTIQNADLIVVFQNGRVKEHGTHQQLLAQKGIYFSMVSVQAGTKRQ
Chain of P-gp (ABCB1) (P08183 whole entry): as above

Row | IC50 [2] [µM] | Alpha max [3] | half-life at 1 µM [4] [h] | half-life at 1 µM [6] [h] | EC50 ([8]; read-out: EC50) [µM] | EC50 [10] [µM] | inhibition (INH) [12] | EC50 ([8]; mdck) | inhibition at 0.5 h (BCRP (ABCG2)) [%] | Compound | Activity (MDCK [1]) | EC50 (MDCK [5]) [µM] | Activity (MDCK [7]) | Activity (MDCK [9]) | inhibition at 24 h, 0.5 µM (P-gp (ABCB1)) [%] | EC50 (MDCK [11]) [µM] | Activity (MDCK-MDR1 [13]) | Activity (MDCK-MDR1 [14]) | Activity (MDCK-MDR1 [15]) | EC50 (MDCK-MDR1 [16]) [µM]
1 | 0.35 | 0.72 | ≥ 4 | ≥ 4 | 41 | 0.31 | Not Active |  |  | COc1cc(/C=C/C(=O)OCCCCCN(C)C[C@@H](C)COC(=O)c2cc(OC)c(OC)c(OC)c2)cc(OC)c1OC | Active | 100 | Active | Active | 30 | 11.7 |  |  |  | 
2 | 0.4 | 0.99 | ≥ 4 | 0.483 |  | 1 | Not Active | Not Active | 0 | COc1cc(/C=C/C(=O)OC[C@H](C)CN(C)CCCCCOC(=O)c2cc(OC)c(OC)c(OC)c2)cc(OC)c1OC |  |  |  |  |  |  |  |  |  | 
3 | 0.54 | 0.89 | ≥ 4 | ≥ 4 | 6.4 | 0.55 | Not Active |  |  | COc1cc(/C=C/C(=O)OCCCN(C)C[C@H](C)COC(=O)c2cc(OC)c(OC)c(OC)c2)cc(OC)c1OC |  | 100 |  |  |  |  | Active | Active | Active | 40
